The results in this text go back to ChEMBL document CHEMBL1156912, “Subtlety of the structure-affinity and structure-efficacy relationships around a nonpeptide oxytocin receptor agonist” (J Med Chem, 2010).

The source made the active and inactive calls. The rule behind the calls is not given here.

For one experiment, the target named is T1, Oxytocin receptor (Homo sapiens, UniProt P30559).
T1 sequence (P30559 whole entry): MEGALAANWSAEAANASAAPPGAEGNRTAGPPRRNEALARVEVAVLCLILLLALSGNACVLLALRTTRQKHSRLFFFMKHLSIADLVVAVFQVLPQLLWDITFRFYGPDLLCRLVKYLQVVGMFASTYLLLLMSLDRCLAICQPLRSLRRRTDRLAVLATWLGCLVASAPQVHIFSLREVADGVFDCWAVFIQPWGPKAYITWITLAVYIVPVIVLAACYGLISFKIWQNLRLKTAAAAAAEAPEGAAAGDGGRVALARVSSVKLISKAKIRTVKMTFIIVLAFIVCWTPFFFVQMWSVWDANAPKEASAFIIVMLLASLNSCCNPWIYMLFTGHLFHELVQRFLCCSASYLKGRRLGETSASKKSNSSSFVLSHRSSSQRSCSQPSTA
In words: Displacement of [3H]AVP from human oxytocin receptor expressed in CHO cells. In kind it is cell-based. The note with it: read-out: Ki. The method in brief:
(§1)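 Membranes came from CHO cells stably expressing the human receptor; OT-R and V1a-R cells were treated overnight with 5 mM butyrate. Membrane protein was 10–15 μg (OT, V1a) or 5 μg (V2), incubated 30 min at 30 °C in 50 mM Tris-HCl, 5 mM MgCl2, 1 mg/mL BSA, pH 7.4, with 1–2 nM [3H]AVP and competitor 0.1 pM–100 μM. Nonspecific binding: 10 μM AVP. Filtration, then Ki via Cheng–Prusoff. Mean ± SEM of ≥3 experiments in triplicate.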

Experiment [1] addresses T2, Oxytocin receptor (Homo sapiens) (UniProt P30559).
T2 sequence (whole entry): T1 sequence (P30559 whole entry)
Put plainly: Activity at human oxytocin receptor expressed in CHO cells assessed as inhibition of agonist-induced inositol phosphate accumulation at 10 uM. In kind it is functional, cell-based. Set-up: scale not given: the % may be the effect or the level left.

The target of experiment [2] is T3, Vasopressin V1a receptor (Homo sapiens, UniProt P37288). In words: Displacement of [3H]AVP from human vasopressin V1a receptor expressed in CHO cells. The note with it: read-out: Ki. In kind it is cell-based. The method in brief: as §1
Target sequence in this assay (P37288 whole entry): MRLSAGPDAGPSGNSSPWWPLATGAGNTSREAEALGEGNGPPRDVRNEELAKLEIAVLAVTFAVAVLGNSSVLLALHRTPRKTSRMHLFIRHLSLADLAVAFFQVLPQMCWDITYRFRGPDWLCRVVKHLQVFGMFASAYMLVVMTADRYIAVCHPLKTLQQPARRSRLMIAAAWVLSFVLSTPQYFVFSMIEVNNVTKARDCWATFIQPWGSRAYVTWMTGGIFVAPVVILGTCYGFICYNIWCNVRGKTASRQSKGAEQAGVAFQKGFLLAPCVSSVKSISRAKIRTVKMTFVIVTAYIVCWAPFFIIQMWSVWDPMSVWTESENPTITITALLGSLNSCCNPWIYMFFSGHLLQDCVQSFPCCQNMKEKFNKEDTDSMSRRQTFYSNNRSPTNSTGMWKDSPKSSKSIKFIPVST
The target in experiment [3] is T4, Vasopressin V2 receptor (Homo sapiens, UniProt P30518). Put plainly: Displacement of [3H]AVP from human vasopressin V2 receptor expressed in CHO cells. In kind it is cell-based. The note with it: read-out: Ki. The method in brief: as §1
Experiment [4] deals with T4, Vasopressin V2 receptor. Put plainly: Activity at human vasopressin V2 receptor expressed in CHO cells assessed as inhibition of agonist-induced cAMP accumulation at 10 uM. Type of experiment: functional, cell-based. Also on record: Activity: scale not given: the % may be the effect or the level left.
Experiment [5] has as its target T3, Vasopressin V1a receptor. In words: Activity at human vasopressin V1a receptor expressed in CHO cells assessed as inositol phosphate accumulation up to 100 uM. In kind it is functional, cell-based. In a few lines: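 Human V1a-expressing CHO cells, 80000 cells/well, exposed to ligand for 30 min at 37 °C. IP1 was measured by HTRF IP-One. EC50 (K_act) from the dose–response curve. Emax is relative to the 1 μM AVP maximum. Weak responses are reported as % of AVP maximum at 1 μM ligand.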
Target sequence in this assay (P37288 whole entry, looked up): as the sequence (P37288 whole entry) above

In experiment [6] the target is T4, Vasopressin V2 receptor. Put plainly: Activity at human vasopressin V2 receptor expressed in CHO cells assessed as cAMP accumulation up to 100 uM. In kind it is functional, cell-based. In a few lines: (§2)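 V2-R agonism in CHO cells at 1000 cells/well, stimulated 30 min at 37 °C in D-MEM containing 0.1 mM Ro-20-1724 and 1 mg/mL BSA. cAMP was read by cAMP dynamic 2 HTRF. K_act from the sigmoidal fit. Emax is % of the 0.1 μM AVP response. Single-concentration values are % of AVP maximum.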

Experiment [7] deals with T3, Vasopressin V1a receptor. In words: Activity at human vasopressin V1a receptor expressed in CHO cells assessed as inhibition of agonist-induced inositol phosphate accumulation at 10 uM. Type of experiment: functional, cell-based. Also on record: scale not given: the % may be the effect or the level left. In a few lines:
(§3)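 Human V1a receptor in stably transfected CHO cells, seeded at 80000 cells/well overnight. Cells were preincubated 10 min at 37 °C with ligand (10 fM–100 μM, ≤1% final DMSO), then challenged with 2 nM AVP for 30 min. IP1 was read by IP-One HTRF. K_inact was derived by Cheng–Prusoff-type correction using AVP K_act 1.20 nM. Fixed-concentration lines are % inhibition, n = 2.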
Target sequence in this assay (P37288 whole entry, looked up): as the sequence (P37288 whole entry) above

The target of experiment [8] is T3, Vasopressin V1a receptor. Put plainly: Activity at human vasopressin V1a receptor expressed in CHO cells assessed as inhibition of agonist-induced inositol phosphate accumulation at 100 uM. Set-up: scale not given: the % may be the effect or the level left. In kind it is functional, cell-based. The method in brief: as §3
Target sequence in this assay (P37288 whole entry, looked up): as the sequence (P37288 whole entry) above
Experiment [9] has as its target T4, Vasopressin V2 receptor. In words: Activity at human vasopressin V2 receptor expressed in CHO cells assessed as inhibition of agonist-induced cAMP accumulation at 100 uM. In kind it is functional, cell-based. Also on record: scale not given: the % may be the effect or the level left.
In experiment [10] the target is T4, Vasopressin V2 receptor. In words: Activity at human vasopressin V2 receptor expressed in CHO cells assessed as cAMP accumulation at 10 uM. Type of experiment: functional, cell-based. In a few lines:
as §2

T4 sequence (P30518 whole entry): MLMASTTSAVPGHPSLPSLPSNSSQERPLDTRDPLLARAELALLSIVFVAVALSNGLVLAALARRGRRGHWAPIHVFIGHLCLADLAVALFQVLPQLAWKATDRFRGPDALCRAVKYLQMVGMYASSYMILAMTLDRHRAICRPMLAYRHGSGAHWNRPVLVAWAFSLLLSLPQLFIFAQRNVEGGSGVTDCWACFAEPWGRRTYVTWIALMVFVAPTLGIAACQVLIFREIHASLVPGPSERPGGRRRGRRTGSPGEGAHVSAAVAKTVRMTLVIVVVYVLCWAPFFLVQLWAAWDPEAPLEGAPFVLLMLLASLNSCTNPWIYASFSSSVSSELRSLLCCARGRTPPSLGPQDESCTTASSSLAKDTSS

Consider `CN1CCCN(C(=S)[C@@H]2CCCN2C(=O)NCc2ccc(C(=O)N3Cc4cccn4Cc4ccccc43)c(Cl)c2)CC1`, for which the Ki on Oxytocin receptor, at Vasopressin V1a receptor [2] and on Vasopressin V2 receptor [3] was over 5 µM each time. The Activity in [1] was determined as 17%; on Vasopressin V2 receptor [4], 25%; at Vasopressin V1a receptor [7] it was 7%; on Vasopressin V1a receptor [8], 92%; at Vasopressin V2 receptor [9] it was 94%; on Vasopressin V2 receptor [10], 13%. For the same compound, the outcome at Vasopressin V1a receptor [5] and on Vasopressin V2 receptor [6] was inactive.
